Measurements reported in ChEMBL document CHEMBL1126267, “A novel synthesis and potent antiinflammatory activity of 4-hydroxy-2(1H)-oxo-1-phenyl-1,8-naphthyridine-3-carboxamides” (1992).

What was measured:
Assay type in all cases: functional
Rattus norvegicus [1] = assay: Inhibition of Zymosan-induced rat's paw edema(ZPE) after peroral administration of 100 mg/kg dose.; conditions: route oral
Outline: (§1)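 Male Wistar rats (about 150 g) were dosed orally with compound suspended in 5% arabic gum, 1 h before a subplantar hind-paw injection of 0.1 mL saline. The irritant was 1% zymosan for 33 or 1% λ-carrageenin for 34. Paw volume was measured by plethysmograph before dosing and at 4 h (zymosan) or 3 h (carrageenin). Swelling is relative to initial volume, as mean ± SEM. % inhibition is versus the control group's mean swelling.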

Rattus norvegicus [2] = assay: Compound was tested for the inhibition of Zymosan-induced rat's paw edema(ZPE) after peroral administration of 3 mg/kg dose; conditions: route oral
Outline: (§2)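 Male Wistar rats weighing about 150 g were dosed orally with compound suspended in 5% arabic gum. 1 h later, 1% zymosan in 0.1 mL saline was injected subplantarly into the hind paw. Paw volume was measured by plethysmograph before dosing and 4 h after zymosan, with edema as the volume difference. Inhibition % was derived from mean swelling versus the control group.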

Rattus norvegicus [3] = assay: Compound was tested for the inhibition of arachidonic acid-induced rat's paw edema(APE) after peroral administration of 10 mg/kg dose; conditions: route oral
Outline: (§3)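 Test: arachidonic acid paw edema in male Wistar rats of about 150 g. Oral dosing in 5% arabic gum came 1 h before subplantar injection of 1% arachidonic acid sodium salt in 0.1 mL saline into the hind paw. Plethysmograph paw volume was read before dosing and 1 h post-irritant, and edema = volume difference. % inhibition was taken from mean swelling against controls.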

Rattus norvegicus [4] = assay: Compound was tested for the inhibition of rat reversed passive Arthus pleurisy after peroral administration of 10 mg/kg dose at 0.53+/-0.05 mL of exudate volume (injected intrapleurally); conditions: route oral
Outline: (§4)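 Male Wistar rats (about 250 g) were given compound orally before the antiserum. Under ether anesthesia, 0.2 mL rabbit anti-egg albumin antiserum was injected intrapleurally. After 30 min, egg albumin (15 mg/100 g body weight in 0.1 mL saline) was given iv. Rats were killed 4.5 h later and the thoracic cavity was rinsed with 5 mL saline. Exudate volume and infiltrated cell number were measured, with inhibition % versus controls as mean ± SEM.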

Rattus norvegicus [5] = assay: Compound was tested for the inhibition of rat reversed passive Arthus pleurisy after peroral administration of 10 mg/kg dose at 4.6+/-0.25*10e6 no of cells; conditions: route oral; outline: as §4
Rattus norvegicus [6] = assay: Compound was tested for the inhibition of rat reversed passive Arthus pleurisy after peroral administration of 100 mg/kg dose at 0.08+/-0.01 mL of exudate volume (injected intrapleurally); conditions: route oral; outline: as §4
Rattus norvegicus [7] = assay: Compound was tested for the inhibition of Zymosan-induced rat's paw edema(ZPE) after peroral administration of 10 mg/kg dose; conditions: po; outline: as §2
Rattus norvegicus [8] = assay: Compound was tested for the inhibition of rat reversed passive Arthus pleurisy after peroral administration of 100 mg/kg dose at 2.13+/-0.24*10e6 no of cells; conditions: route oral; outline: as §4
Rattus norvegicus [9] = assay: Compound was tested for the inhibition of rat reversed passive Arthus pleurisy after peroral administration of 100 mg/kg dose at 2.13*10e6 no of cells with 3.86*10e6 cells of control; conditions: route oral; outline: as §4
Rattus norvegicus [10] = assay: Compound was tested for the inhibition of Carrageenan rat's paw edema(CPE) after peroral administration of 3 mg/kg dose; conditions: route oral
Rattus norvegicus [11] = assay: Compound was tested for the inhibition of arachidonic acid-induced rat's paw edema(APE) after peroral administration of 3 mg/kg dose; conditions: route oral; outline: as §3
Rattus norvegicus [12] = assay: Compound was tested for the inhibition of arachidonic acid-induced rat's paw edema(APE) after peroral administration of 30 mg/kg dose; conditions: route oral; outline: as §3
Rattus norvegicus [13] = assay: Compound was tested for the inhibition of rat reversed passive Arthus pleurisy after peroral administration of 100 mg/kg dose at 0.08 mL of exudate volume with 0.86 mL of control (injected intrapleurally); conditions: route oral; outline: as §4
Rattus norvegicus [14] = assay: Compound was tested for the inhibition of rat reversed passive Arthus pleurisy after peroral administration of 25 mg/kg dose at 4.74+/-0.24*10e6 no of cells; conditions: route oral
Outline: (§5)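 Male Wistar rats (about 250 g) under ether received 0.2 mL rabbit anti-egg-albumin antiserum intrapleurally. Thirty min later they got 15 mg EA/100 g body weight in 0.1 mL saline iv. Compounds were given orally beforehand. Rats were killed 4.5 h after induction and the thoracic cavity rinsed with 5 mL saline. Exudate volume and infiltrated cell count were read as mean ± SE. % inhibition is versus control.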

Rattus norvegicus [15] = assay: Compound was tested for the inhibition of rat reversed passive Arthus pleurisy after peroral administration of 25 mg/kg dose at 0.4+/-0.07 mL of exudate volume (injected intrapleurally); conditions: route oral; outline: as §5
Rattus norvegicus [16] = assay: Compound was tested for the inhibition of rat reversed passive Arthus pleurisy after peroral administration of 5 mg/kg dose at 0.73+/-0.03 mL of exudate volume (injected intrapleurally); conditions: route oral; outline: as §5
Rattus norvegicus [17] = assay: Compound was tested for the inhibition of rat reversed passive Arthus pleurisy after peroral administration of 5 mg/kg dose at 2.79 +/- 0.19*10e6 no of cells; conditions: route oral; outline: as §5
Rattus norvegicus [18] = assay: Antiinflammatory activity on Carrageenan rat's paw edema(CPE) after peroral administration of 10 mg/kg dose with control swelling of 75.8%; conditions: route oral
Rattus norvegicus [19] = assay: Antiinflammatory activity on Carrageenan rat's paw edema(CPE) after peroral administration of 100 mg/kg dose with control swelling of 64.2%; conditions: route oral
Rattus norvegicus [20] = assay: Antiinflammatory activity on Zymosan-induced rat's paw edema(ZPE) after peroral administration of 3 mg/kg dose with control swelling of 68.1%; conditions: route oral; outline: as §2
Rattus norvegicus [21] = assay: Compound was tested for the inhibition of arachidonic acid-induced rat's paw edema(APE) after peroral administration of 10 mg/kg dose with control swelling of 51.6%; conditions: route oral; outline: as §3
Rattus norvegicus [22] = assay: Compound was tested for the inhibition of arachidonic acid-induced rat's paw edema(APE) after peroral administration of 3 mg/kg dose with control swelling of 51.6%; conditions: route oral; outline: as §3
Rattus norvegicus [23] = assay: Compound was tested for the inhibition of arachidonic acid-induced rat's paw edema(APE) after peroral administration of 30 mg/kg dose with control swelling of 51.6%; conditions: route oral
Rattus norvegicus [24] = assay: Antiinflammatory activity on Zymosan-induced rat's paw edema(ZPE) after peroral administration of 30 mg/kg dose with control swelling of 68.1%; conditions: route oral; outline: as §2
Rattus norvegicus [25] = assay: Antiinflammatory activity on Zymosan-induced rat's paw edema(ZPE) after peroral administration of 100 mg/kg dose with control swelling of 71.7%; conditions: route oral; outline: as §2
Rattus norvegicus [26] = assay: Antiinflammatory activity on Carrageenan rat's paw edema(CPE) after peroral administration of 3 mg/kg dose with control swelling of 75.8%; conditions: route oral
Rattus norvegicus [27] = assay: Antiinflammatory activity on Carrageenan rat's paw edema(CPE) after peroral administration of 30 mg/kg dose with control swelling of 75.8%; conditions: route oral
Rattus norvegicus [28] = assay: Antiinflammatory activity on Zymosan-induced rat's paw edema(ZPE) after peroral administration of 10 mg/kg dose with control swelling of 68.1%; conditions: route oral; outline: as §2
Rattus norvegicus [29] = assay: Compound was tested for the inhibition of Zymosan-induced rat's paw edema(ZPE) after peroral administration of 30 mg/kg dose; conditions: route oral; outline: as §2
Rattus norvegicus [30] = assay: Inhibition of carrageenan-induced rat's paw edema (CPE) after peroral administration of 100 mg/kg dose.; conditions: route oral; outline: as §1
Rattus norvegicus [31] = assay: Compound was tested for the inhibition of rat reversed passive Arthus pleurisy after peroral administration of 100 mg/kg dose at 0.65 mL of exudate volume with 0.84 mL of control (injected intrapleurally); conditions: route oral; outline: as §4
Rattus norvegicus [32] = assay: Compound was tested for the inhibition of rat reversed passive Arthus pleurisy after peroral administration of 100 mg/kg dose at 4.66*10e6 no of cells with 5.72*10e6 cells of control; conditions: route oral; outline: as §5
Rattus norvegicus [33] = assay: Antiinflammatory activity on Carrageenan rat's paw edema(CPE) after peroral administration of 100 mg/kg dose with control swelling of 68.1%; conditions: route oral
Rattus norvegicus [34] = assay: Antiinflammatory activity on Zymosan-induced rat's paw edema(ZPE) after peroral administration of 100 mg/kg dose with control swelling of 62.8%; conditions: route oral; outline: as §2
Rattus norvegicus [35] = assay: Compound was tested for the inhibition of rat reversed passive Arthus pleurisy after peroral administration of 100 mg/kg dose at 0.63 mL of exudate volume with 0.84 mL of control (injected intrapleurally); conditions: route oral; outline: as §4
Rattus norvegicus [36] = assay: Compound was tested for the inhibition of rat reversed passive Arthus pleurisy after peroral administration of 100 mg/kg dose at 4.63*10e6 no of cells with 5.72*10e6 cells of control; conditions: route oral; outline: as §5
Rattus norvegicus [37] = assay: Antiinflammatory activity on Carrageenan rat's paw edema(CPE) after peroral administration of 100 mg/kg dose with control swelling of 73.7%; conditions: route oral
Rattus norvegicus [38] = assay: Antiinflammatory activity on Zymosan-induced rat's paw edema(ZPE) after peroral administration of 100 mg/kg dose with control swelling of 72.9%; conditions: route oral; outline: as §2

O=C(Nc1ccncc1)c1c(O)c2cccnc2n(-c2ccccc2)c1=O
inhibition in vivo at 100 mg/kg (Rattus norvegicus [1]): 34.9% | inhibition in vivo at 3 mg/kg (Rattus norvegicus [2]): 11.9% | inhibition in vivo at 10 mg/kg (Rattus norvegicus [3]): 50.6% | inhibition in vivo at 10 mg/kg (Rattus norvegicus [4]): 32.9% | inhibition in vivo at 10 mg/kg (Rattus norvegicus [5]): 35.8% | inhibition in vivo at 100 mg/kg (Rattus norvegicus [6]): 100% | inhibition in vivo at 10 mg/kg (Rattus norvegicus [7]): 20.3% | inhibition in vivo at 100 mg/kg (Rattus norvegicus [8]): 58.6% | inhibition in vivo at 100 mg/kg (Rattus norvegicus [9]): 58.6% | inhibition in vivo at 3 mg/kg (Rattus norvegicus [10]): 4.9% | inhibition in vivo at 3 mg/kg (Rattus norvegicus [11]): 36% | inhibition in vivo at 30 mg/kg (Rattus norvegicus [12]): 43.6% | inhibition in vivo at 100 mg/kg (Rattus norvegicus [13]): 100% | inhibition in vivo at 25 mg/kg (Rattus norvegicus [14]): 33.3% | inhibition in vivo at 25 mg/kg (Rattus norvegicus [15]): 51.4% | inhibition in vivo at 5 mg/kg (Rattus norvegicus [16]): -3.2% | inhibition in vivo at 5 mg/kg (Rattus norvegicus [17]): 26% | Swelling (Rattus norvegicus [18]): 71.3% | Swelling (Rattus norvegicus [19]): 48.6% | Swelling (Rattus norvegicus [20]): 60.6% | Swelling (Rattus norvegicus [21]): 25.5% | Swelling (Rattus norvegicus [22]): 33% | Swelling (Rattus norvegicus [23]): 29.1% | Swelling (Rattus norvegicus [24]): 48.5% | Swelling (Rattus norvegicus [25]): 46.7% | Swelling (Rattus norvegicus [26]): 72.1% | Swelling (Rattus norvegicus [27]): 58.8% | Swelling (Rattus norvegicus [28]): 54.3% | inhibition in vivo at 30 mg/kg (Rattus norvegicus [29]): 28.8% | inhibition in vivo at 100 mg/kg (Rattus norvegicus [30]): 24.3%

O=C(Nc1ccccn1)c1c(O)c2cccnc2n(-c2ccccc2)c1=O
inhibition in vivo at 100 mg/kg (Rattus norvegicus [1]): -13.5% | Swelling (Rattus norvegicus [19]): 54.8% | Swelling (Rattus norvegicus [25]): 81.4% | inhibition in vivo at 100 mg/kg (Rattus norvegicus [30]): 14.6%

Cc1ccc(NC(=O)c2c(O)c3cccnc3n(-c3ccccc3)c2=O)cc1
inhibition in vivo at 100 mg/kg (Rattus norvegicus [1]): -3.5% | inhibition in vivo at 100 mg/kg (Rattus norvegicus [31]): 22.4% | inhibition in vivo at 100 mg/kg (Rattus norvegicus [32]): 21.5% | Swelling (Rattus norvegicus [33]): 66.6% | Swelling (Rattus norvegicus [34]): 65% | inhibition in vivo at 100 mg/kg (Rattus norvegicus [30]): 2.2%

COc1cccc(NC(=O)c2c(O)c3cccnc3n(-c3ccccc3)c2=O)c1
inhibition in vivo at 100 mg/kg (Rattus norvegicus [35]): 26.9% | inhibition in vivo at 100 mg/kg (Rattus norvegicus [1]): 5.7% | inhibition in vivo at 100 mg/kg (Rattus norvegicus [36]): 22.1% | Swelling (Rattus norvegicus [33]): 54% | Swelling (Rattus norvegicus [34]): 59.2% | inhibition in vivo at 100 mg/kg (Rattus norvegicus [30]): 20.7%

Nc1ccc(NC(=O)c2c(O)c3cccnc3n(-c3ccccc3)c2=O)cc1
inhibition in vivo at 100 mg/kg (Rattus norvegicus [1]): -5.5% | Swelling (Rattus norvegicus [37]): 79% | Swelling (Rattus norvegicus [38]): 76.9% | inhibition in vivo at 100 mg/kg (Rattus norvegicus [30]): 0%
